Article PMC11617931 (Molecular Therapy. Nucleic Acids, 2024)
Bridge positions count the residues as written; N and C are the ends. Ends that are not written are not given here.

Key:
[1] = system: mucus-producing differentiated CF pHBECs cultured at ALI; experiment: Validation of phage clone uptake by standard double-layer plaque assay; type: cell-based, human; conditions: Cout/Cin, 1 h, 37°C, n = 3
In short: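 Clones were sequence-verified from BL21 E. coli plaques and amplified in liquid BL21 culture. Each clone (3.3 × 10^7 PFU in 100 µL DPBS) was applied apically to ALI-differentiated CF pHBECs for 1 h at 37°C. Cells were washed with elution buffer and DPBS, lysed with M-PER, and spun at 14,000 × g. Internalized phage in the supernatant were titered by double-layer plaque assay as Cout/Cin. Controls were peptide-less WT phage, naive library, and CPS phage.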

[2] = system: differentiated CF pHBECs cultured at ALI; type: cell-based, human; conditions: average of three replicates, first to last round; 1,000 vg/cell
In short: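 Pooled T7 CX7C phage libraries were diluted in DPBS (no Ca2+/Mg2+) to 3.3 × 10^5 PFU/µL, giving 1,000 vg/cell, and applied to ALI-differentiated CF pHBECs pooled from seven donors (3.3 × 10^4 cells/insert). Incubation was 16 h at 37°C in round 1 and 1 h in round 5. Lysate was spun at 14,000 × g for 10 min and the supernatant titered by double-layer plaque assay. Output was pooled as input for the next round. Cout/Cin change was taken from three replicates, unpaired t test.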

[3] = 3.3 × 10^7 PFU apical, p < 0.005

Sequence	uptake compared to insertless wild-type (WT) control and CPS control [1]	improvement in uptake compared to naive library ([1]; 3.3 × 10^7 PFU apical, p < 0.0005) [fold]	improvement in uptake compared to WT [1, 3] [fold]	improvement in uptake compared to clone CPS [1, 3] [fold]	increase in Cout/Cin after five rounds of selection [2] [fold]
CTSTRKKQC (disulfide 1-9 (inferred)) [Clone C]	significantly improved uptake	~454	56	50	–
CXXXXXXXC (disulfide) [CX7C T7 library]	–	–	–	–	380
